TRPC4 act – activators of mouse TRPC4 channel; Q9QUQ5; HEK293 TRPC4beta/mu-opioid, Fluo4 calcium fluorescence; stronger effect = higher value; B-score at 10 µM; 310,000 tested, 0.49% active; AID 2237;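 active = B-score above 5 SD of library B-scores, and initial fluorescence ratio not above library mean plus 5 SD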;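 note: positive B-score marks a calcium rise read as TRPC4 activation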
Target sequence (Q9QUQ5 whole entry, looked up): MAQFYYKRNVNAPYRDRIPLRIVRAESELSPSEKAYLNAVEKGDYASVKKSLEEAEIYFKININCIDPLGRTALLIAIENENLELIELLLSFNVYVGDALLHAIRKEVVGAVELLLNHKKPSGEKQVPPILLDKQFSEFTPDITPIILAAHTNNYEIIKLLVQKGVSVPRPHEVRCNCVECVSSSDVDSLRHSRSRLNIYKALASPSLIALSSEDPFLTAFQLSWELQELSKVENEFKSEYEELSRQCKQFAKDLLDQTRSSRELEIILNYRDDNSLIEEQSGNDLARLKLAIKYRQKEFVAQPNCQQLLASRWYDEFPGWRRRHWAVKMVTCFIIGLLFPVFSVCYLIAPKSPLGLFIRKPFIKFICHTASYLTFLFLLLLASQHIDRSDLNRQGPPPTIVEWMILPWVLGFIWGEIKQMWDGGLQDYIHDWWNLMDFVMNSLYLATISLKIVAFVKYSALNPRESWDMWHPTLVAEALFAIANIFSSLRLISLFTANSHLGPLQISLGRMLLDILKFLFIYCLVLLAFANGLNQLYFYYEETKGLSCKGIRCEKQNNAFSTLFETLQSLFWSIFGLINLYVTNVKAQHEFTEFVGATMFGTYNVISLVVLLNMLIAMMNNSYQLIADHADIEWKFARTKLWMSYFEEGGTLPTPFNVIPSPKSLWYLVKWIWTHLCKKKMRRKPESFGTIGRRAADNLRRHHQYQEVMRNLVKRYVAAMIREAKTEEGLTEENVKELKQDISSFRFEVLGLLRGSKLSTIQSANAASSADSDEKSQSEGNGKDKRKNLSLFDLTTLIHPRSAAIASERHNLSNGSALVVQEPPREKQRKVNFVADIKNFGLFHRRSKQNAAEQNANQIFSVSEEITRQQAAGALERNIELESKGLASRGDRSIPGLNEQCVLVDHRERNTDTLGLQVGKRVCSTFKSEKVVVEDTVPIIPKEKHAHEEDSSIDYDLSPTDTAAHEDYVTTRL
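Incubation: 45 min room-temperature Fluo4 loading, 110 s read / System: HEK293 cells stably co-expressing mouse TRPC4beta and mu-opioid receptor / Signal: Fluo4 fluorescence, kinetic / Control set: buffer (low) and maximal DAMGO (high) / Measure: integrated baseline-normalised fluorescence ratio, converted to per-well B score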
TRPC6 inhibitor – inhibitors of mouse TRPC6 channel | 310,000 tested, 1.1% active | B-score at 10 µM | HEK293-TRPC6, membrane potential dye, ACh-evoked depolarization; stronger effect = lower value | Q61143;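 active = B-score under library mean minus 3 SD, initial fluorescence not abnormally high, positive integrated signal ratio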;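 note: B-score derived from integrated fluorescence ratio over the kinetic read; more negative B-score means stronger inhibition of depolarization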
TRPC4 inh – TRPC4 (mouse) channel inhibition; Q9QUQ5; HEK293 TRPC4beta/mu-opioid, DAMGO-evoked Fluo4 calcium flux; stronger effect = lower value; B-score at 10 µM; 300,000 tested, 0.39% active;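 active = B-score over 3 SD under the library average, no early fluorescence shift, positive overall ratio signal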
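test system = HEK293 cells with stable TRPC4beta plus mu-opioid receptor expression | detection = Fluo4 Ca2+ flux fluorescence | read-out = integrated fluorescence ratio relative to baseline, converted to per-well B score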
TRPC4 PAM – TRPC4 (mouse) allosteric potentiation; Q9QUQ5; HEK293 TRPC4beta/mu-opioid, DAMGO EC20, Fluo-4 Ca2+ flux; stronger effect = higher value; B-score at 10 µM; 310,000 tested, 0.42% active; AID 2227;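 active = B-score of calcium response area above 5 SD of library B-scores, with initial fluorescence ratio within 5 SD of library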
TRPC6 act – activates the mouse TRPC6 cation channel; 310,000 tested, 0.13% active; Q61143; AID 2550; B-score at 10 µM; HEK293-TRPC6 membrane potential dye fluorescence; stronger effect = higher value;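 active = B-score of the integrated fluorescence ratio above library mean plus 3 SD, and starting fluorescence ratio within library mean plus 5 SD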;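 note: higher score means more depolarization so channel activation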
A number is an active result; i = inactive. Hits are enriched below; roughly 2.3% of the tested compounds scored in any of these assays.

SMILES	TRPC4 act	TRPC6 inhibitor	TRPC4 inh	TRPC4 PAM	TRPC6 act
O=C1CSC(c2ccc(Cl)cc2)N1Nc1nc(N2CCOCC2)nc(N2CCOCC2)n1 (stereo not drawn)	i	i	i	i	i
Nc1nc(N)c2c(n1)CCCC2	i	i	i	i	i
CCOCCCn1c(=S)[nH]c2cc(C(=O)NCCc3ccccc3)ccc2c1=O	i	i	i	i	i
O=C(O)CN(c1ccccc1[N+](=O)[O-])S(=O)(=O)c1ccccc1	i	i	i	i	i
Cc1ncsc1CCOC(=O)C12CC3CC(CC(C3)C1)C2	i	i	-7	i	i
CCC(=O)N1CCN(c2ccccc2NC(=O)COc2ccc(C(C)C)cc2)CC1	i	i	i	11	i
CCCN(CCC(=O)Nc1cc(OC)cc(OC)c1)CC1CC1	162	i	i	i	i
COc1ccccc1/C=N/Nc1cc(C)nc2ccc(C)cc12	i	i	i	i	i
O=C(c1ccc2c(c1)OCCO2)N1CCN(c2ncc(C(F)(F)F)cc2Cl)CC1	49	i	i	i	i
CCCCNCC1C(Oc2ccc(Cl)cc2)C(=O)N1c1ccccc1C (stereo not drawn)	i	i	-6	i	i
COc1ccccc1Cc1nc2ccccc2n1S(=O)(=O)c1ccc(Cl)cc1	i	i	i	i	i
COc1ccc(O)c(C(=O)c2cnc3c(c2)c(=O)[nH]c(=O)n3C)c1	i	i	-6	i	i
COc1ccc(C(C)=O)cc1COC(=O)Cc1cc(OC)c(OC)c(OC)c1	i	i	i	i	i
COc1ccc(C(=O)C2CCCN(Cc3c(C)[nH]c4ccccc34)C2)c(OC)c1 (stereo not drawn)	i	-5	i	i	i
CCOCCCNC(=O)/C(C#N)=C/c1ccc(Cl)c([N+](=O)[O-])c1	i	i	i	18	i
CCOC(=O)CC(=O)CSc1ncnc2c1nnn2-c1ccccc1	i	i	i	i	i
Cc1cccc(/C=N/NC(=O)c2cccc(Cl)c2)n1	i	i	i	21	i
CC1CN(CCOCCOc2ccccc2-c2ccccc2)CC(C)O1 (stereo not drawn)	63	i	i	i	i
Cc1[nH]c2ccc(Br)cc2c(=O)c1CN1CCCCC1	i	i	i	10	i
Nc1nc(Cl)nc2c1ncn2[C@@H]1O[C@H](CO)[C@@H](O)[C@H]1O	50	i	i	i	i
Cc1[nH]nc(Nc2ccccc2)c1[N+](=O)[O-]	i	i	i	19	i
COc1ccc(C(CNC(=O)c2cc(C)on2)N(C)C)cc1 (stereo not drawn)	84	i	i	i	i
Cc1ccc2cccc(OCC(=O)N3CC(C)CC(C)C3)c2n1 (stereo not drawn)	i	i	i	i	i
OCCNc1nc2ccccc2n1CCN1CCCCC1	i	i	-6	i	i
Cc1ccc(-c2nnc(N3CCC(C)CC3)c3ccccc23)cc1C	i	i	i	63	i
SMILES	TRPC4 act	TRPC6 inhibitor	TRPC4 inh	TRPC4 PAM	TRPC6 act
Cc1onc(-c2ccccc2)c1C(=O)/C=C/N(C)C	i	i	i	i	i
OCCNCc1cc(Br)ccc1OCc1ccc(Cl)cc1Cl	i	i	-8	i	i
Cc1noc(C)c1S(=O)(=O)N1CCC(C(=O)NCCCN2CC(C)CC(C)C2)CC1 (stereo not drawn)	111	i	i	i	i
Cn1cnnc1SCC(=O)NC1CCCN(Cc2ccc(Cl)cc2)C1 (stereo not drawn)	46	i	i	i	i
CCN(CC)CCN(C(=O)c1ccc(C(=O)c2ccccc2)cc1)c1nc2c(OC)cccc2s1	i	i	i	i	i
COc1ccccc1C1C2=C(CCCC2=O)N(CC(=O)O)C2=C1C(=O)CCC2	i	i	i	i	i
CCOC(=O)C1(CC2CC2)CCN(Cc2cn[nH]c2-c2ccccc2)CC1	48	i	-8	i	i
CCCCn1c(NC(=O)c2ccccc2)nc2ccccc21	i	i	-6	52	i
CCOc1cc(N2CCOCC2)c(OCC)cc1NC(=O)Cc1ccc(OC)c(OC)c1	i	i	i	i	i
CCN1CCN(c2cc(C)c3cc(NC(=O)c4ccc(C)c(C)c4)ccc3n2)CC1	i	i	i	i	i
Cn1c(=O)c2c(nc(CN3CCc4ccccc4C3)n2Cc2ccccc2F)n(C)c1=O	169	i	i	i	i
COc1cc(/C=C2\S/C(=N/S(=O)(=O)c3ccc(C)cc3)NC2=O)c([N+](=O)[O-])cc1OC	i	i	i	i	i
Cc1ccc2cccnc2c1N	i	i	i	i	i
CCOC(=O)/C(C#N)=C(\O)c1ccc(NC(=O)c2ccc([N+](=O)[O-])cc2)cc1	i	i	i	i	i
Cc1nnsc1S(=O)(=O)Cc1ccccc1C(F)(F)F	i	i	i	i	i
COc1ccc(OCC(=O)Nc2ccccc2N2CCCCC2)cc1	i	i	i	i	i
CCCCCOc1ccc(Br)cc1/C(C)=N/NC1=NCCN1	i	-5.9	i	i	i
CC1C(=O)N2CCCc3cc(NC(=O)COc4ccccc4)cc1c32 (stereo not drawn)	i	i	i	i	i
O=C(Cc1ccc([N+](=O)[O-])cc1)c1ccc(O)cc1O	i	i	i	i	i
O=C(O)c1ccn2c(C(=O)c3ccccc3)c(-c3ccccc3)cc2c1	i	i	i	i	i
COc1ccc(C(CNC(=O)c2cccc(Br)c2)N2CCCC2)cc1 (stereo not drawn)	89	i	i	i	i
C=CCn1c(CCNC(=O)c2ccco2)nc2ccccc21	168	i	i	i	i
CN(Cc1ccccc1)C(=O)c1ccc2c(c1)NC(=O)C(N1CCOCC1)S2 (stereo not drawn)	i	i	i	i	i
CCOC(=O)C1CCN(C(=O)c2cccnc2Oc2ccccc2)CC1	i	i	i	i	i
CN(CCC(=O)Nc1ccc2c(c1)OCO2)Cc1ccccc1	53	i	i	i	i
COc1ccc(C(CNC(=O)COc2ccccc2OC)N(C)C)cc1OC (stereo not drawn)	137	i	i	i	i

High-throughput results from PubChem BioAssay.
